Active and inactive are the calls of the source. The calls are words filed in the database; no cut-off is given here.
Experiments:
Jurkat [1] = assay: Cell cycle arrest in human Jurkat E6-1 cells assessed as accumulation at G0/G1 phase at 10 uM after 24 hrs by FACS flow cytometry; assay type: functional
Outline: (§1)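 Jurkat E6 cells cultured in RPMI 1640 with 10% FBS at 37 °C, 5% CO2. Compounds serially diluted in medium, starting 50% above the M21 IC50. 4.0 × 10^5 cells were exposed for 24 h. Cells were washed with PBS, chicken red blood cells added as internal standard, and fixed in ice-cold EtOH. After 1 h on ice in PBS with 1 μg/mL DAPI, phase distribution was read by flow cytometry. DMSO-treated cells served as control.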

HT-29 = assay: Cytotoxicity against human HT-29 cells after 48 hrs by SRB assay; assay type: functional, cell-based; conditions: HT-29, 48 h
Outline: (§2)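 NCI sulforhodamine B protocol. Cells were grown in high-glucose DMEM with 5% FBS and seeded per well at 4 × 10^3 (HT-29), 3.5 × 10^3 (M21) or 3 × 10^3 (MCF-7), then allowed 24 h to attach. Serial dilutions from 200 μM to 780 nM final were applied in DMSO <0.5% for 48 h. Cells were fixed with cold TCA (10% final) and stained with SRB, with absorbance read at 530–568 nm. Growth inhibition was computed against day-0 plates, giving the 50% inhibitory concentration. At least two experiments in triplicate, CV <10%.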

Jurkat [2] = assay: Cell cycle arrest in human Jurkat E6-1 cells assessed as accumulation at S phase at 10 uM after 24 hrs by FACS flow cytometry; assay type: functional
Outline: (§3)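 Jurkat E6 cells grown in RPMI 1640 with 10% FBS at 37 °C, 5% CO2. Compounds were serially diluted in medium starting 50% above the M21 IC50. 4.0 × 10^5 cells were exposed for 24 h, then washed and spiked with chicken red blood cells as internal standard. Cells were fixed in ice-cold ethanol, stained with 1 μg/mL DAPI on ice for 1 h, and phase distribution was read by flow cytometry. The control was 0.5% DMSO.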

M21 [3] = assay: Cytotoxicity against human M21 cells after 48 hrs by SRB assay; assay type: functional, cell-based; conditions: M21, 48 h; outline: as §2
Jurkat [4] = assay: Cell cycle arrest in human Jurkat E6-1 cells assessed as accumulation at G2/M phase at 10 uM after 24 hrs by FACS flow cytometry; assay type: functional; outline: as §1
MCF7 = assay: Cytotoxicity against human MCF7 cells after 48 hrs by SRB assay; assay type: functional, cell-based; conditions: MCF7, 48 h; outline: as §2
Jurkat [5] = assay: Cell cycle arrest in human Jurkat E6-1 cells assessed as accumulation at S phase at 7.5 uM after 24 hrs by FACS flow cytometry; assay type: functional
Outline: (§4)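 Jurkat E6 T-lymphoblasts in RPMI 1640 with 10% FBS, 37 °C, 5% CO2. […] Chicken red blood cells were added as internal standard. Cells were fixed in ice-cold EtOH and stained with 1 μg/mL DAPI on ice for 1 h before flow cytometry of phase distribution. Vehicle control was 0.5% DMSO.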

Jurkat [6] = assay: Cell cycle arrest in human Jurkat E6-1 cells assessed as accumulation at G2/M phase at 7.5 uM after 24 hrs by FACS flow cytometry; assay type: functional; outline: as §3
Jurkat [7] = assay: Cell cycle arrest in human Jurkat E6-1 cells assessed as accumulation at G0/G1 phase at 7.5 uM after 24 hrs by FACS flow cytometry; assay type: functional; outline: as §1
Jurkat [8] = assay: Cell cycle arrest in human Jurkat E6-1 cells assessed as accumulation at G2/M phase at 63 uM after 24 hrs by FACS flow cytometry; assay type: functional; outline: as §3
Jurkat [9] = assay: Cell cycle arrest in human Jurkat E6-1 cells assessed as accumulation at G0/G1 phase at 63 uM after 24 hrs by FACS flow cytometry; assay type: functional; outline: as §1
Jurkat [10] = assay: Cell cycle arrest in human Jurkat E6-1 cells assessed as accumulation at S phase at 63 uM after 24 hrs by FACS flow cytometry; assay type: functional; outline: as §4
Jurkat [11] = assay: Cell cycle arrest in human Jurkat E6-1 cells assessed as accumulation at S phase at 64 uM after 24 hrs by FACS flow cytometry; assay type: functional; outline: as §4
Jurkat [12] = assay: Cell cycle arrest in human Jurkat E6-1 cells assessed as accumulation at G2/M phase at 64 uM after 24 hrs by FACS flow cytometry; assay type: functional; outline: as §3
Jurkat [13] = assay: Cell cycle arrest in human Jurkat E6-1 cells assessed as accumulation at G0/G1 phase at 64 uM after 24 hrs by FACS flow cytometry; assay type: functional; outline: as §1
Jurkat [14] = assay: Cell cycle arrest in human Jurkat E6-1 cells assessed as accumulation at G0/G1 phase at 1.7 uM after 24 hrs by FACS flow cytometry; assay type: functional; outline: as §1
HT-1080 = assay: Antitumor activity against human HT1080 cells xenografted in chicken chorioallantoic membrane assessed as inhibition of tumor growth at 30 ug per egg, iv administered on day 11 measured on day 17 by CAM assay; assay type: functional
Outline: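 HT-1080 fibrosarcoma cells (3.5 × 105/egg) were applied onto freshly exposed CAM of fertilized chicken eggs. On day 11, drug from a DMSO stock was diluted in Cremophor EL/99% ethanol/PBS (1/1/14 v/v) and 100 μL was injected into a vein under the CAM. Groups of 10–12 eggs were kept to day 17, embryos were euthanized at 4 °C for ≥4 h, and tumor wet weight was recorded.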

Jurkat [15] = assay: Cell cycle arrest in human Jurkat E6-1 cells assessed as accumulation at G2/M phase at 1.7 uM after 24 hrs by FACS flow cytometry; assay type: functional; outline: as §1
M21 [16] = assay: Induction of DNA damage response in human M21 cells assessed as phosphorylation of H2AX into gammaH2AX at IC50 after 24 hrs by DAPI staining-based immunofluorescence assay; assay type: functional, cell-based
Outline: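 M21 cells (1 × 10^5) on fibronectin-coated coverslips, grown 24 h, then exposed to agent for 24 h at 37 °C; 0.5% DMSO control. Fixed with 3.7% formaldehyde and permeabilized with 0.1% saponin/3% BSA. Probed with mouse anti-H2AX pS139 antibody for 2 h at room temperature. Nuclei counterstained with DAPI; nuclear γH2AX foci viewed by epifluorescence microscopy.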

Jurkat [17] = assay: Cell cycle arrest in human Jurkat E6-1 cells assessed as accumulation at S phase at 1.7 uM after 24 hrs by FACS flow cytometry; assay type: functional; outline: as §3
Jurkat [18] = assay: Cell cycle arrest in human Jurkat E6-1 cells assessed as accumulation at S phase at 4.8 uM after 24 hrs by FACS flow cytometry; assay type: functional; outline: as §4
Jurkat [19] = assay: Cell cycle arrest in human Jurkat E6-1 cells assessed as accumulation at G0/G1 phase at 4.8 uM after 24 hrs by FACS flow cytometry; assay type: functional; outline: as §1
Jurkat [20] = assay: Cell cycle arrest in human Jurkat E6-1 cells assessed as accumulation at G2/M phase at 4.8 uM after 24 hrs by FACS flow cytometry; assay type: functional; outline: as §3
Jurkat [21] = assay: Cell cycle arrest in human Jurkat E6-1 cells assessed as accumulation at S phase at 13 uM after 24 hrs by FACS flow cytometry; assay type: functional; outline: as §3
Jurkat [22] = assay: Cell cycle arrest in human Jurkat E6-1 cells assessed as accumulation at G2/M phase at 13 uM after 24 hrs by FACS flow cytometry; assay type: functional; outline: as §1
Jurkat [23] = assay: Cell cycle arrest in human Jurkat E6-1 cells assessed as accumulation at G0/G1 phase at 13 uM after 24 hrs by FACS flow cytometry; assay type: functional; outline: as §1

CCCc1ccccc1NS(=O)(=O)c1cccc(NC(=O)NCCCl)c1
Activity (Jurkat [1]): 42% | IC50 (HT-29): 15 µM | Activity (Jurkat [2]): 39% | IC50 (M21 [3]): 17 µM | Activity (Jurkat [4]): 19% | IC50 (MCF7): 16 µM

O=C(NCCCl)Nc1cccc(S(=O)(=O)Oc2ccc(O)cc2)c1
Activity (Jurkat [5]): 54% | Activity (Jurkat [6]): 22% | Activity (Jurkat [7]): 24% | IC50 (HT-29): 120 µM | IC50 (M21 [3]): 73 µM | IC50 (MCF7): 87 µM

Cc1ccccc1NS(=O)(=O)c1cccc(NC(=O)NCCCl)c1
Activity (Jurkat [8]): 14% | IC50 (HT-29): 71 µM | Activity (Jurkat [9]): 41% | IC50 (M21 [3]): 91 µM | Activity (Jurkat [10]): 45% | IC50 (MCF7): 86 µM

CCc1ccccc1NS(=O)(=O)c1cccc(NC(=O)NCCCl)c1
Activity (Jurkat [11]): 42% | Activity (Jurkat [12]): 12% | IC50 (HT-29): 48 µM | IC50 (M21 [3]): 65 µM | Activity (Jurkat [13]): 46% | IC50 (MCF7): 46 µM

CCCc1ccccc1OS(=O)(=O)c1ccc(NC(=O)NCCCl)cc1
Activity (Jurkat [14]): 16% | IC50 (HT-29): 2.5 µM | TGI (HT-1080): 49% | Activity (Jurkat [15]): 11% | IC50 (M21 [3]): 2.1 µM | Activity (M21 [16]): Active | Activity (Jurkat [17]): 73% | IC50 (MCF7): 3.6 µM

Cc1cccc(OS(=O)(=O)c2ccc(NC(=O)NCCCl)cc2)c1
Activity (Jurkat [18]): 52% | Activity (Jurkat [19]): 35% | IC50 (HT-29): 11 µM | IC50 (M21 [3]): 7.2 µM | Activity (Jurkat [20]): 13% | IC50 (MCF7): 17 µM

CCCc1ccccc1OS(=O)(=O)c1cccc(NC(=O)NCCCl)c1
Activity (Jurkat [21]): 36% | IC50 (HT-29): 15 µM | Activity (Jurkat [22]): 17% | IC50 (M21 [3]): 17 µM | Activity (Jurkat [23]): 47%
